According to article PMC5575935 (Journal of the American Chemical Society, 2017):
Positions count from the first letter of the chain named. pIC50: −log10 of the molar value. One block for each compound: values may come before it.

How the values were obtained:
MAP2K6 [1] = molecular target: T1, MAP2K6 (Homo sapiens, UniProt P52564); assay: Z′-LYTE kinase inhibition assay; assay type: biochemical; conditions: nonelectrophilic analogs relative to EA
T1 sequence (P52564 1-334): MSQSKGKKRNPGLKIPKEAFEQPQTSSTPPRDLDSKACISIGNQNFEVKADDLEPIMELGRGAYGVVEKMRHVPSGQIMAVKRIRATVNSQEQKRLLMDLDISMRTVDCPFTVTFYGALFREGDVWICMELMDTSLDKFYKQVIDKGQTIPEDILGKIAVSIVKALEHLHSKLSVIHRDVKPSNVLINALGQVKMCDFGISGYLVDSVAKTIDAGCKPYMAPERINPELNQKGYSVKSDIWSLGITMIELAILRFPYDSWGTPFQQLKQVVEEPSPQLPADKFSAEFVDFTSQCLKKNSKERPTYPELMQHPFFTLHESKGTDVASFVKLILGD

[2] = molecular target: T2, MAP2K6EE (constitutively active MAP2K6 mutant, S207E and T211E) (Homo sapiens, UniProt P52564, S207E/T211E); assay: Z′-LYTE kinase activity after preincubation with EA and dialysis; assay type: biochemical; conditions: MAP2K6EE incubated with 100 µM EA, then dialyzed into EA-free buffer; vs DMSO
T2 sequence (P52564 1-334 S207E/T211E): T1 sequence (P52564 1-334) with S207E, T211E
Method in brief: (§1)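 The kinase, either MAP2K6EE (S207E/T211E) or its C38A variant, was incubated with 100 µM test compound or DMSO. It was then dialyzed to remove free compound. Z′-LYTE kinase activity was measured as a function of kinase concentration.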

MAP2K6 and other MAP2Ks = assay: LanthaScreen Eu binding assays on MAP2K family members; design: species or system human; conditions: LanthaScreen Eu assays and initial IDUP assay
[3] = molecular target: T3, C38A point mutant of MAP2K6EE (Homo sapiens, UniProt P52564, C38A/S207E/T211E); assay: Z′-LYTE kinase activity after preincubation with EA and dialysis; assay type: biochemical; conditions: C38A MAP2K6EE preincubated with 100 µM EA, then dialyzed; vs DMSO
T3 sequence (P52564 1-334 C38A/S207E/T211E): T1 sequence (P52564 1-334) with C38A, S207E, T211E
Method in brief: as §1

MAP2K6 [4] = molecular target: T1, MAP2K6; assay: IDUP library × library selection, enrichment of ligand:protein barcodes; assay type: binding
Method in brief: (§2)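 Kinases were expressed as SNAP fusions by transient transfection of pDEST-SNAP-kinase vectors into HEK293T cells. Each unpurified lysate was labelled with a 31-nt benzylguanine-linked oligonucleotide carrying a unique 6-nt barcode and a common 3′ 8-nt hybridization region. The pooled protein library was combined with 2 pmol of an equimolar library of 136 DNA-linked compounds. IDUP primer extension followed, and extended products encoding protein:ligand pairs were PCR-amplified for barcode enrichment.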

GSK3α [5] = molecular target: T4, GSK3α (Homo sapiens, UniProt P49840); assay: Z′-LYTE kinase inhibition assay; assay type: biochemical; conditions: non-DNA tagged ligand
T4 sequence (P49840 whole entry): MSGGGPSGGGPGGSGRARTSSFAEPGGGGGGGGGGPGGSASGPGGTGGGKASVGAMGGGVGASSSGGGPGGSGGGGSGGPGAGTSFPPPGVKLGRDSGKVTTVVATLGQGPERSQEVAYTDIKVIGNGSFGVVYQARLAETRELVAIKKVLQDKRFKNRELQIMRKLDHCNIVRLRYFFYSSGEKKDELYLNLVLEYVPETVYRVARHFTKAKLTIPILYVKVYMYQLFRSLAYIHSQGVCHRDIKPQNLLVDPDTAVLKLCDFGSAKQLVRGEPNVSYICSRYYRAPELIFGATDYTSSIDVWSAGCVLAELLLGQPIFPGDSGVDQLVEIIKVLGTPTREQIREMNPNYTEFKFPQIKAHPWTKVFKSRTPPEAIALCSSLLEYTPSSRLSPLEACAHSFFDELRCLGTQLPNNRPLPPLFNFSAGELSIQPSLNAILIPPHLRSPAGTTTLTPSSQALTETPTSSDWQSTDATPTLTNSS

GSK3α [6] = molecular target: T4, GSK3α; assay: IDUP library × library selection, enrichment of ligand:protein barcodes; assay type: binding
Method in brief: as §2

fold weaker inhibition of MAP2K6 than EA (MAP2K6 [1]): > 30 fold
SMILES: CCC(C)C(=O)c1ccc(OCC(=O)O)c(Cl)c1Cl (centres unmarked) [dihydro-ethacrynic acid]

fold weaker inhibition of MAP2K6 than EA (MAP2K6 [1]): > 30 fold
SMILES: O=C(O)COc1ccc(C(=O)c2cccs2)c(Cl)c1Cl [tienilic acid]

apparent loss of kinase activity [2]: 9 fold
loss in inhibition potency [3]: ~ 3.3 fold
IDUP enrichment (MAP2K6 [4]): 4.7 fold
SMILES: C=C(CC)C(=O)c1ccc(OCC(=O)O)c(Cl)c1Cl [EA, ethacrynic acid]
affinity for MAP2K6 compared with other MAP2Ks (MAP2K6 and other MAP2Ks): higher affinity for MAP2K6 than other MAP2Ks

pIC50 (GSK3α [5]): 6.94
IDUP enrichment (GSK3α [6]): 4.7 fold
SMILES: Cl.Cn1cc(C2=C(c3c4n(c5ccccc35)CCC(CN)C4)C(=O)NC2=O)c2ccccc21 (centres unmarked) [bisX, bisindolylmaleimide X]
